Legend:
[1] = test system: K1 xenografts; experiment: SPECT/CT imaging of K1 xenografts; type: in vivo, nude mice; conditions: SPECT ROI, 24h after tail vein injection of 37 MBq; tumor-bearing mouse
Summary of the method: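 Female nude mice bearing K1 xenografts (over 1 cm3) received 37 MBq of the 177Lu-labelled test compound in 100 μL by tail vein. Static SPECT/CT imaging at 4, 12, 24 and 48 h, prone: high-energy collimation, 113 and 208 keV peaks, 256 × 256 matrix, 10-min acquisitions. T/NT was calculated from regions of interest. CT fusion was done at the clearest time point.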

[2] = test system: K1 xenografts; experiment: Therapeutic evaluation in tumor-bearing nude mice; type: in vivo
Summary of the method: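 K1 xenograft-bearing nude mice, randomised into three groups (n = 5). Each group received tail-vein injections (100 μL) every 4 days, three times: radiolabelled test compound (11.1 MBq/5 μg), unlabelled test compound (5 μg) or 0.9% saline. Followed for 45 days. Tumour volume = a × b²/2 (long, short diameters). Growth curves compared by repeated-measures analysis, survival by log-rank test.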

[3] = test system: K1 cells; experiment: In vitro retention assay in K1 cells; type: cell-based; conditions: 6 hrs loading, medium replaced, 2, 4, 6 and 8 hrs, γ-counter
[4] = Stability test of purified probes in human serum; type: in vitro ADME; conditions: 48 h, purified probe, radio-TLC, saline/acetone 1:1, Figure 2
Summary of the method: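 Purified 177Lu-labelled probes were held at room temperature and in human serum. Radiochemical purity was sampled at 1, 4, 12, 24 and 48 h by radio-TLC, developed in saline/acetone 1:1 (v/v) and read on a TLC imaging scanner.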

[5] = Biodistribution in tumor-bearing nude mice; type: in vivo; conditions: for tissue uptake at 4 h / tissue uptake at 12 h / tissue uptake at 24 h / tissue uptake at 48 h: female, nude, mouse, iv, 1.85 MBq, total radioactivity; for Tumor/Blood: ratio, n=3
Summary of the method: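 Female nude mice bearing subcutaneous K1 tumours (5 × 10^6 cells, right forelimb), used once tumours exceeded 1 cm3. The 177Lu-labelled test compound (1.85 MBq in 100 μL) was injected into the tail vein, n = 3 per time point. Mice were killed at 4, 12, 24 and 48 h. Blood, tumour and organs (including brain, bone, heart) were weighed and gamma-counted. %ID/g = tissue counts/(injected counts × tissue mass) × 100%.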

Compound: Cc1cn(CC(=O)N(CCNC(=O)COCCOCCNC(=O)COCCOCCNC(=O)CN2CCN(CC(=O)O)CCN(CC(=O)O)CCN(CC(=O)O)CC2)CC(=O)NCCN(CC(=O)NCCN(CC(=O)NCCN(CC(=O)NCCN(CC(=O)NCCN(CC(=O)NCCN(CC(=O)NCCN(CC(=O)NCCN(CC(=O)NCCN(CC(N)=O)C(=O)Cn2cnc3c(N)ncnc32)C(=O)Cn2cnc3c(N)ncnc32)C(=O)Cn2cnc3c(=O)[nH]c(N)nc32)C(=O)Cn2cnc3c(N)ncnc32)C(=O)Cn2ccc(N)nc2=O)C(=O)Cn2cnc3c(=O)[nH]c(N)nc32)C(=O)Cn2cc(C)c(=O)[nH]c2=O)C(=O)Cn2cnc3c(=O)[nH]c(N)nc32)C(=O)Cn2cnc3c(N)ncnc32)c(=O)[nH]c1=O [^177Lu-asPNA, ^177Lu-DOTA-anti-CITED1-PNA, metal not drawn]
- T/NT (target/non-target) value [1]: 5.11
- tumor growth rate and volume vs asPNA and saline groups ([2]; 18 days after injection, n = 5, volume a × b^2/2): about two-fold smaller
- median survival time longer than those of the other two groups ([2]; vs asPNA and saline groups, n = 5): at least 13 days
- cellular retention [3]: remains in these cells for an extended period of time
- Radiochemical purity (%) [4]: above 91%
- tissue uptake at 4 h ([5]; bone): 2.58 ± 0.63 %ID/g
- tissue uptake at 12 h ([5]; bone): 1.51 ± 0.55 %ID/g
- tissue uptake at 24 h ([5]; bone): 1.03 ± 0.68 %ID/g
- tissue uptake at 48 h ([5]; bone): 0.52 ± 0.23 %ID/g
- tissue uptake at 4 h ([5]; brain): 1.53 ± 0.68 %ID/g
- tissue uptake at 12 h ([5]; brain): 0.42 ± 0.36 %ID/g
- tissue uptake at 24 h ([5]; brain): 0.39 ± 0.77 %ID/g
- tissue uptake at 48 h ([5]; brain): 0.33 ± 0.59 %ID/g
- tissue uptake at 4 h ([5]; heart): 3.67 ± 0.82 %ID/g
- tissue uptake at 12 h ([5]; heart): 3.33 ± 0.25 %ID/g
- tissue uptake at 24 h ([5]; heart): 1.53 ± 0.36 %ID/g
- tissue uptake at 48 h ([5]; heart): 0.54 ± 0.39 %ID/g
- tissue uptake at 4 h ([5]; intestines): 4.92 ± 0.45 %ID/g
- tissue uptake at 12 h ([5]; intestines): 3.17 ± 1.5 %ID/g
- tissue uptake at 24 h ([5]; intestines): 3.03 ± 0.87 %ID/g
- tissue uptake at 48 h ([5]; intestines): 0.85 ± 0.27 %ID/g
- tissue uptake at 4 h ([5]; kidney): 13.8 ± 1.46 %ID/g
- tissue uptake at 12 h ([5]; kidney): 5.96 ± 1.32 %ID/g
- tissue uptake at 24 h ([5]; kidney): 2.06 ± 0.49 %ID/g
- tissue uptake at 48 h ([5]; kidney): 0.87 ± 0.41 %ID/g
- tissue uptake at 4 h ([5]; liver): 13.2 ± 1.26 %ID/g
- tissue uptake at 12 h ([5]; liver): 2.42 ± 0.13 %ID/g
- tissue uptake at 24 h ([5]; liver): 1.81 ± 0.41 %ID/g
- tissue uptake at 48 h ([5]; liver): 1.53 ± 0.23 %ID/g
- tissue uptake at 4 h ([5]; lung): 4.21 ± 0.27 %ID/g
- tissue uptake at 12 h ([5]; lung): 1.86 ± 0.87 %ID/g
- tissue uptake at 24 h ([5]; lung): 1.66 ± 0.52 %ID/g
- tissue uptake at 48 h ([5]; lung): 1.07 ± 0.41 %ID/g
- tissue uptake at 4 h ([5]; muscle): 2.13 ± 0.37 %ID/g
- tissue uptake at 12 h ([5]; muscle): 1.21 ± 0.69 %ID/g
- tissue uptake at 24 h ([5]; muscle): 0.99 ± 0.21 %ID/g
- tissue uptake at 48 h ([5]; muscle): 0.75 ± 0.18 %ID/g
- tissue uptake at 4 h ([5]; spleen): 11 ± 1.07 %ID/g
- tissue uptake at 12 h ([5]; spleen): 4.62 ± 0.58 %ID/g
- tissue uptake at 24 h ([5]; spleen): 2.07 ± 0.62 %ID/g
- tissue uptake at 48 h ([5]; spleen): 1.14 ± 0.14 %ID/g
- tissue uptake at 4 h ([5]; stomach): 4.92 ± 0.26 %ID/g
- tissue uptake at 12 h ([5]; stomach): 2.34 ± 0.42 %ID/g
- tissue uptake at 24 h ([5]; stomach): 2.05 ± 1.03 %ID/g
- tissue uptake at 48 h ([5]; stomach): 0.58 ± 0.27 %ID/g
- tissue uptake at 4 h ([5]; tumor): 5.78 ± 0.87 %ID/g
- tissue uptake at 12 h ([5]; tumor): 5.47 ± 1.03 %ID/g
- tissue uptake at 24 h ([5]; tumor): 4.93 ± 0.47 %ID/g
- tissue uptake at 48 h ([5]; tumor): 3.05 ± 0.66 %ID/g
- tissue uptake at 4 h ([5]; whole blood): 9.45 ± 1.1 %ID/g
- tissue uptake at 12 h ([5]; whole blood): 5.76 ± 0.46 %ID/g
- tissue uptake at 24 h ([5]; whole blood): 1.98 ± 0.41 %ID/g
- tissue uptake at 48 h ([5]; whole blood): 1.77 ± 0.99 %ID/g
- Tumor/Blood ([5]; 4h after tail vein injection of 1.85 MBq, tumor-bearing nude mice): 0.61±1.24
- Tumor/Blood ([5]; 12h after tail vein injection of 1.85 MBq, tumor-bearing nude mice): 0.95±0.97
- blood-brain barrier passage (brain tissue uptake) ([5]; tumor-bearing nude mice, from radioactive marker uptake in brain tissue): could not cross the blood-brain barrier

From article PMC6970276 (OncoTargets and therapy, 2020)
